Laboratory results from ChEMBL document CHEMBL3526035, “Role of the intestinal peptide transporter PEPT1 in oseltamivir absorption: in vitro and in vivo studies” (Drug Metab Dispos, 2012).

How the values were obtained:
Assay type in all cases: ADME, cell-based, Cricetulus griseus
Conditions in all cases: chinese hamster, cho-k1, 10 min
[1] = Drug uptake in CHOK1 cells at 100 uM after 10 mins by HPLC coupled with radiodetection analysis in presence of PEPT1 inhibitor Trp-Gly
How it was run: (§1)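 CHO-K1 cells held in KH buffer at pH 6. Incubated 10 min with [14C]oseltamivir at 100 μM, either with 20 mM Trp-Gly, valacyclovir or cefadroxil, or at 4°C (on ice) against 37°C. Quenched with ice-cold PBS-0.2% BSA, washed, lysed in 1% Triton X-100 at 60°C. Lysate counted by scintillation and normalised to BCA protein. Three experiments, each point in triplicate.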

[2] = Drug uptake in CHOK1 cells expressing human PEPT1 at 100 uM after 10 mins by HPLC coupled with radiodetection analysis in presence of PEPT1 inhibitor Trp-Gly
How it was run: (§2)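 CHO-PEPT1 and parental CHO-K1 cells were washed in KH/MES buffer, then incubated 10 min at 37°C, pH 6, with 100 µM [14C]oseltamivir alone or with 20 mM of the inhibitor. The pH was readjusted after additions. Uptake was quenched with ice-cold PBS-BSA and cells were washed and lysed in 1% Triton X-100. Lysate radioactivity was normalized to BCA protein. Three experiments on separate days, triplicate wells.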

[3] = Drug uptake in CHOK1 cells at 100 uM after 10 mins by HPLC coupled with radiodetection analysis in presence of PEPT1 inhibitor valacyclovir; how it was run: as §1
[4] = Drug uptake in CHOK1 cells expressing human PEPT1 at 100 uM after 10 mins by HPLC coupled with radiodetection analysis in presence of PEPT1 inhibitor cefadroxil; how it was run: as §2

Measured: Drug uptake

CCOC(=O)C1=C[C@@H](OC(CC)CC)[C@H](NC(C)=O)[C@@H](N)C1 [OSELTAMIVIR]
Not Active: all assays above
